# Assay results from different studies.
# Target: Muscarinic acetylcholine receptor M4 (CHRM4, Homo sapiens, UniProt P08173)
# One construct used (P08173 1-479): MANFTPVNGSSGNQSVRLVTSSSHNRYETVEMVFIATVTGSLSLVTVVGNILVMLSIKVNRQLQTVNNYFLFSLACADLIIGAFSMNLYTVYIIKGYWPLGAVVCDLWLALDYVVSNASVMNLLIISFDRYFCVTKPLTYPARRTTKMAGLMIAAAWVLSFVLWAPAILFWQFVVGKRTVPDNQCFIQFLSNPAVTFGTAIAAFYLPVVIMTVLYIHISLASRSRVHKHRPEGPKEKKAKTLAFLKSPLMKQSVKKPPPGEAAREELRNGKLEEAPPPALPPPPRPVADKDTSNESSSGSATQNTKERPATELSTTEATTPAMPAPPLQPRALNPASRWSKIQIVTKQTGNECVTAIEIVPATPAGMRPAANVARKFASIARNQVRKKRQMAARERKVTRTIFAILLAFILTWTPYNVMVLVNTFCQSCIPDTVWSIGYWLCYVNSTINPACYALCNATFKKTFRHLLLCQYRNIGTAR
SMILES,test,setting,inhibition
c1ccc(C(NCCNC(c2ccccc2)c2ccccc2)c2ccccc2)cc1,cell-free assay,10 µM,32%
Cc1ncc(C)n2nc(/C=C/c3nc(N4CCCC4)cc(N4CCOCC4)n3)nc12,ligand displacement,10 µM,47%
C[C@H](C(=O)N[C@H]1COc2ccccc2[C@@H]1S(C)(=O)=O)c1ccc(F)cc1,cell-free assay,10 µM,6%
Cn1cncc1[C@@](O)(COc1ccc(C#N)cc1-c1ccc(OC(F)(F)F)cc1)c1ccc(C#N)cc1,ligand displacement,10 µM,-9.7%
COCc1c(-c2cc3cc(C)cc(OC)c3s2)c2c(N)ncnn2c1CN1CCNC(=O)C1,"ligand displacement, radioligand",10 µM,6%
N#CC1(c2ccccn2)CCN(Cc2cc(C(=O)O)c(=O)n3ccccc23)CC1,cell-free assay,10 µM,-2.36%
CN1CC[C@@]2(C)c3cc(OC(=O)Nc4ccccc4)ccc3N(C)[C@@H]12,"ligand displacement, radioligand",10 µM,0.3%
O=C(Nc1cccnn1)N1CCN([C@@H]2CCOc3cc(C(F)(F)F)ccc32)CC1,cell-free assay,20 µM,15%
